The subject of one experiment is HeLa. The experiment is described as follows: Cytotoxicity against human HeLa cells assessed as inhibition of cell viability after 48 hrs by MTT assay. Type of experiment: functional, cell-based. The procedure, abridged: (§1)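 Cells were seeded at 2.5‒5 x 10^3 per well in DMEM or RPMI with 10% FBS and grown 24 h at 37 °C under CO2. Compounds diluted in medium were added alongside vehicle control for 48 h. MTT (0.5 mg/mL) was added for 4 h, formazan dissolved in DMSO and absorbance read at 570 nm. IC50 is the concentration giving 50% loss of viability; mean ± SD of three experiments, each in triplicate.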

The subject of another experiment is HGC-27. The experiment is described as follows: Cytotoxicity against human HGC27 cells assessed as inhibition of cell viability after 48 hrs by MTT assay. Type of experiment: functional, cell-based. The following applies: HGC-27, 48 h. An outline of the steps:
as §1
In general terms: Tetrazolium assays rely on reduction of a dye to a coloured formazan, in cell work by metabolically active cells.

Experiment [1] concerns NCI-H460. The experiment is described as follows: Cytotoxicity against human NCI-H460 cells assessed as inhibition of cell viability after 48 hrs by MTT assay. Type of experiment: functional, cell-based. Conditions: NCI-H460, 48 h. An outline of the steps: as §1
Experiment [2] concerns DU-145. The experiment is described as follows: Cytotoxicity against human DU145 cells assessed as inhibition of cell viability after 48 hrs by MTT assay. Type of experiment: functional, cell-based. Conditions: DU-145, 48 h. An outline of the steps: as §1
Experiment [3] relates to PC-3. Kind of experiment: Cytotoxicity against human PC3 cells assessed as inhibition of cell viability after 48 hrs by MTT assay. The class given is functional, cell-based. The following applies: PC-3, 48 h. The procedure, abridged:
as §1

The subject of a further experiment is 4T1. The experiment is described as follows: Cytotoxicity against mouse 4T1 cells assessed as inhibition of cell viability after 48 hrs by MTT assay. Type of experiment: functional, cell-based. Conditions: 4T1, 48 h. The procedure, abridged:
as §1

In experiment [4] the test system is NCI-H460. Kind of experiment: Potency index, ratio of curcumin IC50 to test compound IC50 for human NCI-H460 cells. Type of experiment: functional.
In experiment [5] the test system is DU-145. The experiment is described as follows: Potency index, ratio of curcumin IC50 to test compound IC50 for human DU145 cells. Type of experiment: functional.
Experiment [6] has as its system PC-3. The experiment is described as follows: Potency index, ratio of curcumin IC50 to test compound IC50 for human PC3 cells. The class given is functional.

Structures can show the parent of a compound that is named as a salt. A value given as a limit tells only on which side of the number the result lay.

Consider `COc1cc(OC)c(/C=C/C(=O)/C=C/c2nc3ccccn3c2-c2ccccc2)c(OC)c1`, for which the IC50 in the experiment with HeLa, in the experiment on HGC-27, with NCI-H460 [1], in the experiment with DU-145 [2], in the experiment on PC-3 [3] and with 4T1 was greater than 10 µM throughout.

For the molecule `COc1ccc(/C=C/C(=O)/C=C/c2nc3ccccn3c2-c2ccc(F)c(F)c2)c(OC)c1`, the IC50 in the experiment on HeLa came to 8.41 µM; in the experiment with HGC-27, 10.3 µM; with NCI-H460 [1] it was 9.53 µM; in the experiment on DU-145 [2], 8.46 µM; in the experiment on PC-3 [3] it was 8.94 µM; in the experiment with 4T1, 9.72 µM. Besides, the “Ratio IC50” value in the experiment with NCI-H460 [4] is on record as 1.8; in the experiment on DU-145 [5], 3.9; in the experiment with PC-3 [6] it was 2.1.

In the case of `COc1cccc(-c2c(/C=C/C(=O)/C=C/c3ccc(OC)c(OC)c3)nc3ccccn23)c1`, the concentration for half-maximal inhibition (IC50) in the experiment with HeLa, in the experiment with HGC-27, with NCI-H460 [1], in the experiment with DU-145 [2], with PC-3 [3] and in the experiment on 4T1 was greater than 10 µM in each case.

Consider `CC[C@]1(O)C[C@H]2CN(CCc3c([nH]c4ccccc34)[C@@](C(=O)OC)(c3cc4c(cc3OC)N(C=O)[C@H]3[C@@](O)(C(=O)OC)[C@H](OC(C)=O)[C@]5(CC)C=CCN6CC[C@]43[C@@H]65)C2)C1` [VINCRISTINE SULFATE], for which the 50% inhibitory concentration (IC50) in the experiment with DU-145 [2] came to 71.8 µM.

With `COc1ccc(/C=C/C(=O)/C=C/c2nc3ccccn3c2-c2ccc(OC)cc2)cc1`, the IC50 with HeLa, in the experiment on HGC-27, in the experiment on NCI-H460 [1], in the experiment with DU-145 [2], with PC-3 [3] and in the experiment with 4T1 was greater than 10 µM each time.

Regarding `COc1ccc(OC)c(/C=C/C(=O)/C=C/c2nc3ccccn3c2-c2ccccc2)c1`, the IC50 is 5.51 µM in the experiment on HeLa; 7.08 µM in the experiment with HGC-27; 4.01 µM in the experiment with NCI-H460 [1]; 3.38 µM in the experiment on DU-145 [2]; 3.03 µM in the experiment with PC-3 [3]; 3.38 µM with 4T1. Besides, the “Ratio IC50” value was 4.3 in the experiment on NCI-H460 [4], 9.8 with DU-145 [5] and 6.1 with PC-3 [6].

Regarding `COc1cccc(-c2c(/C=C/C(=O)/C=C/c3cc(OC)ccc3OC)nc3ccccn23)c1`, the IC50 with HeLa, with HGC-27, with NCI-H460 [1], with DU-145 [2], in the experiment with PC-3 [3] and with 4T1 was greater than 10 µM each time.

As for `COc1ccc(OC)c(/C=C/C(=O)/C=C/c2nc3ccccn3c2-c2ccc(F)c(F)c2)c1`, the IC50 turned out to be 4.93 µM with HeLa; 6.35 µM with HGC-27; 3.11 µM in the experiment with NCI-H460 [1]; 4.19 µM in the experiment on DU-145 [2]; 2.84 µM with PC-3 [3]; 3.27 µM in the experiment on 4T1. For the same molecule, the “Ratio IC50” value with NCI-H460 [4] came out at 5.5; in the experiment on DU-145 [5] it was 7.9; with PC-3 [6], 6.6.

As for `COc1ccc(/C=C/C(=O)/C=C/c2nc3ccccn3c2-c2ccccc2)cc1`, the 50% inhibitory concentration (IC50) in the experiment on HeLa, with HGC-27, with NCI-H460 [1], in the experiment with DU-145 [2], in the experiment with PC-3 [3] and with 4T1 was greater than 10 µM in each case.

Take `COc1cc(/C=C/C(=O)CC(=O)/C=C/c2ccc(O)c(OC)c2)ccc1O` [CURCUMIN]: in the experiment on PC-3 [3], the IC50 was 18.7 µM.

With `COc1ccc(/C=C/C(=O)/C=C/c2nc3ccccn3c2-c2ccc(F)c(F)c2)cc1OC`, the IC50 with HeLa was found to be 5.58 µM; with HGC-27, 3.38 µM; in the experiment on NCI-H460 [1], 3.01 µM; in the experiment on DU-145 [2], 4.87 µM; with PC-3 [3], 5.43 µM; with 4T1, 3.45 µM. Besides, the entries for the “Ratio IC50” value with NCI-H460 [4], in the experiment with DU-145 [5] and in the experiment with PC-3 [6] were 5.7, 6.8 and 3.4, respectively.

On to `COc1cc(OC)c(OC)cc1/C=C/C(=O)/C=C/c1nc2ccccn2c1-c1ccccc1`, for which the half-maximal inhibitory concentration (IC50) in the experiment with HeLa was found to be 1.67 µM; in the experiment on HGC-27 it was 5.38 µM; in the experiment on NCI-H460 [1] it was 2.84 µM; with DU-145 [2] it was 3.71 µM; in the experiment with PC-3 [3] it was 2.75 µM; with 4T1 it was 1.68 µM. In addition, the results for the “Ratio IC50” value in the experiment on NCI-H460 [4], in the experiment with DU-145 [5] and in the experiment with PC-3 [6] were 6, 8.9 and 6.8, respectively.

Take `COc1ccc(-c2c(/C=C/C(=O)/C=C/c3cc(OC)c(OC)cc3OC)nc3ccccn23)cc1`: the IC50 in the experiment with HeLa was 9.41 µM; with HGC-27, 8.77 µM; in the experiment with NCI-H460 [1], 5.52 µM; in the experiment with DU-145 [2], 5.63 µM; in the experiment with PC-3 [3], 7.24 µM; with 4T1, 4.69 µM. Also, the “Ratio IC50” value with NCI-H460 [4] was 3.1; in the experiment on DU-145 [5], 5.9; in the experiment on PC-3 [6] it was 2.6.

Turning to `COc1cccc(-c2c(/C=C/C(=O)/C=C/c3ccc(OC)cc3OC)nc3ccccn23)c1`, the 50% inhibitory concentration (IC50) in the experiment with HeLa, in the experiment with HGC-27, in the experiment on NCI-H460 [1], with DU-145 [2], in the experiment on PC-3 [3] and with 4T1 was greater than 10 µM each time.

Turning to `COc1ccc(/C=C/C(=O)/C=C/c2nc3ccccn3c2-c2ccccc2)c(OC)c1`, the IC50 with HeLa, with HGC-27, with NCI-H460 [1], in the experiment with DU-145 [2], in the experiment with PC-3 [3] and in the experiment with 4T1 was greater than 10 µM throughout.

With `COc1ccc(-c2c(/C=C/C(=O)/C=C/c3cc(OC)ccc3OC)nc3ccccn23)cc1`, the concentration for half-maximal inhibition (IC50) with HeLa, in the experiment on HGC-27, with NCI-H460 [1], with DU-145 [2], in the experiment with PC-3 [3] and with 4T1 was greater than 10 µM throughout.

In the case of `COc1ccc(/C=C/C(=O)/C=C/c2nc3ccccn3c2-c2ccccc2)cc1OC`, the IC50 with HeLa, with HGC-27, in the experiment with NCI-H460 [1], in the experiment with DU-145 [2], with PC-3 [3] and with 4T1 was greater than 10 µM throughout.

`COc1ccc(/C=C/C(=O)/C=C/c2nc3ccccn3c2-c2ccc(F)c(F)c2)cc1`: the IC50 with HeLa, in the experiment on HGC-27, in the experiment with NCI-H460 [1], in the experiment with DU-145 [2], in the experiment with PC-3 [3] and with 4T1 was greater than 10 µM in each case.

On to `COc1ccc(/C=C/C(=O)/C=C/c2nc3ccccn3c2-c2cccc(OC)c2)cc1`, for which the IC50 in the experiment on HeLa, with HGC-27, in the experiment on NCI-H460 [1], in the experiment with DU-145 [2], in the experiment with PC-3 [3] and with 4T1 was greater than 10 µM in each case.

In the case of `COc1ccc(-c2c(/C=C/C(=O)/C=C/c3ccc(OC)c(OC)c3)nc3ccccn23)cc1`, the IC50 was found to be 6.66 µM with HeLa; 7.84 µM in the experiment on HGC-27; 4.28 µM in the experiment with NCI-H460 [1]; 4 µM in the experiment on DU-145 [2]; 3.64 µM in the experiment with PC-3 [3]; 5.61 µM in the experiment with 4T1. Besides, the “Ratio IC50” value in the experiment on NCI-H460 [4] is given as 4; with DU-145 [5] it was 8.3; in the experiment with PC-3 [6] it was 5.1.

Take `COc1ccc(-c2c(/C=C/C(=O)/C=C/c3ccc(OC)cc3OC)nc3ccccn23)cc1`: the half-maximal inhibitory concentration (IC50) in the experiment with HeLa, in the experiment with HGC-27, in the experiment with NCI-H460 [1], in the experiment on DU-145 [2], in the experiment with PC-3 [3] and in the experiment with 4T1 was greater than 10 µM in each case.

What is called IC50 is the midpoint of a concentration-inhibition curve.

These data come from ChEMBL document CHEMBL4251576, “Synthesis and biological evaluation of curcumin inspired imidazo[1,2-a]pyridine analogues as tubulin polymerization inhibitors” (Eur J Med Chem, 2018).
